Measurements collected from several papers.
Protocols differ between the studies behind these lines.
Target: TGF-beta receptor type-2 (TGFBR2, Homo sapiens, UniProt P37173)

Structure (SMILES) | test | setting | remaining binding [%]
COc1ccc2c(O[C@@H]3C[C@H]4C(=O)N[C@]5(C(=O)O)CC5/C=C\CCCCC[C@H](NC(=O)OC5CCCC5)C(=O)N4C3)cc(-c3csc(NC(=O)C(C)C)n3)nc2c1C (stereo partly drawn) | cell-free assay, competition with immobilised ligand | 1 µM | 93
Nc1ncc2c(n1)-c1c([nH]c3ccc(C#CC4CC4)cc13)CCCC2 | binding, competition with immobilised ligand | 1 µM | 100
O=C(O)[C@@H]1[C@@H](Cn2nnc3ccccc3c2=O)CC[C@H]1C(=O)c1ccc(OCCC2CCOCC2)cc1 | cell-free assay, competition with immobilised ligand | 1 µM | 100
O=C(c1ccc(Nc2nccc(-c3cc4ccccc4s3)n2)cc1)N1CCC(N2CCCC2)CC1 | binding, competition with immobilised ligand | 1 µM | 88
O=C(NCC1CCOCC1)c1n[nH]cc1NC(=O)c1c(F)cccc1F | binding, competition with immobilised ligand | 1 µM | 100
CC1CCCN1c1nccc(-c2cnn3ncccc23)n1 (stereo not drawn) | binding | 1 µM | 100
c1cncc(-c2cccc(Nc3nccc(NC4CCCCC4)n3)c2)c1 | binding, competition with immobilised ligand | 10 µM | 30
C[C@@H]1CCN(c2nccc(-c3cnn4ncccc34)n2)C1 | binding | 1 µM | 100
COc1cc(-c2cn(C3CCc4c(F)cccc4N(CC(F)(F)F)C3=O)nn2)ccc1-n1cnc(C)c1 (stereo not drawn) | cell-free assay, competition with immobilised ligand | 1 µM | 100
O=C(c1ccc(Nc2ncc(Cl)c(-c3ccc(Cl)s3)n2)cc1)N1CCC(N2CCCC2)CC1 | binding, competition with immobilised ligand | 1 µM | 100
COc1cnc(Nc2cccc(S(N)(=O)=O)c2)nc1N1CCN(c2ccccc2)C(=O)C1 | binding, competition with immobilised ligand | 1 µM | 100
O=C1CCc2cc(Nc3cc(OC4CCOCC4)c([N+](=O)[O-])cc3Cl)ccc2N1 | cell-free assay, competition with immobilised ligand | 1 µM | 98
FC(F)(F)Oc1cccc(-c2cnc3ccc(-c4ccncc4)nn23)c1 | cell-free assay, competition with immobilised ligand | 5 µM | 66
N[C@H]1CCN(c2nccc(-c3cnn4ncccc34)n2)C1 | binding | 1 µM | 86
Cc1cnc(Nc2ccc(C(=O)N3CCC(N4CCCC4)CC3)cc2)nc1-c1cc2ccccc2s1 | binding, competition with immobilised ligand | 1 µM | 61
CN(CCCC(F)(F)F)c1nccc(-c2cnn3ncccc23)n1 | binding | 1 µM | 73
CNC(=O)[C@@H]1CC[C@@H](n2c(-c3ccc4cnccc4c3)nc3ccc(C(=O)NCc4cccc(C(N)=O)c4)cc32)C1 | binding, competition with immobilised ligand | 1 µM | 100
CN(C)c1ncc(F)c(-c2cnn3ncccc23)n1 | binding | 1 µM | 100
CNCc1ccccc1-c1csc([C@H](C)Nc2nc(C)nc3cc(OC)c(OC)cc23)c1 | cell-free assay, competition with immobilised ligand | 1 µM | 97
F[C@@H]1CCN(c2nccc(-c3cnn4ncccc34)n2)C1 | binding | 1 µM | 100
COc1cccc(CNC(=O)c2nc3scc(COCc4ccc(C(=O)O)cc4)c3c(=O)[nH]2)c1 | cell-free assay, competition with immobilised ligand | 1 µM | 97
